# Paper PMC3958936 (Bioorganic & medicinal chemistry, 2013)
# Columns and labels:
# [1] = test system: SK-MEL2; test: Proliferation assay on SK-MEL2 cultured with reduced serum, 5% FBS; assay type: cell-based; settings: 5% FBS versus 10% FBS
# [2] = test system: xenograft mouse models, melanoma models; settings: several xenograft mouse models; cited from earlier work
# [3] = test system: HeLa, RKO, HaCaT, Jurkat T, BAEC; test: Cell proliferation assays, first generation, statements pooled over cell lines; assay type: cell-based; settings: for anti-proliferative IC50 values, in words: first generation protocol, cell lines tested
# [4] = test system: IL-2 reporter gene; settings: Jurkat T cells; data previously reported; ref Romo et al.[29]; cited from earlier work
# [5] = test system: DNA polymerases α and β; settings: read-out: IC50, DNA polymerases α and β; direct in vitro inhibition; cited from earlier work
# [6] = test system: cancer cell lines; settings: cell culture, variety of cancer cell lines; cited from earlier work
# [7] = test system: immortalized mouse embryonic fibroblasts (MEFs); assay type: cell-based; settings: for IC50: Mus musculus, Fibroblast, read-out: estimated IC50, MEFs; for fold loss in activity in MEFs compared with cancer cell lines: estimated
# [8] = test system: SK-MEL2 melanoma cells; test: MTT cell proliferation assay, second-generation analogs, SK-MEL2; assay type: cell-based; settings: versus DMDAPatA (2)
# In short: (§1)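 HeLa and SK-MEL2 cells were grown in DMEM, Jurkat T cells in RPMI 1640, each with 10% FBS and pen-strep at 37 °C, 5% CO2. Adherent lines were seeded at 2000 cells/well and allowed to recover overnight; Jurkat were seeded at 5000 cells/well with no recovery. Compound was given in 0.1% DMSO final for 72 h, then MTT read-out.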
# [9] = test system: Jurkat T cells; test: MTT cell proliferation assay, second-generation analogs, Jurkat T; assay type: cell-based, human; settings: versus DMDAPatA (2)
# In short: as §1
# [10] = test system: HeLa, Jurkat T cells, and SK-MEL2; test: MTT cell proliferation assays, statements pooled over all three cell lines; assay type: cell-based; settings: for cell proliferation inhibition activity, in words: all cell lines tested
# [11] = test system: HeLa; test: MTT cell proliferation assay, second-generation analogs, HeLa; assay type: cell-based, human; settings: versus DMDAPatA (2)
# In short: as §1
# [12] = test system: cap-dependent (eIF4AI/II-dependent) translation; test: In vitro translation assay in rabbit reticulocyte lysate, cap-dependent cistron; assay type: biochemical; settings: for fold loss of activity in in vitro translation assay: versus DMDAPatA (2)
# In short: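 Bicistronic reporter mRNA (cap-dependent firefly cistron; HCV IRES-driven Renilla cistron) was SP6-transcribed from linearized plasmid and purified. 200 ng RNA was translated in 20 μl rabbit reticulocyte lysate reactions with 70 mM KCl, 2 mM DTT and RNasin. Compound in DMSO was added at 5% (v/v) final. Reactions ran 1.5 h at 30 °C, then dual-luciferase read-out. Duplicates; 4 independent assays; IC50 by curve fitting, averaged.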
smiles,measurement,setting,value
"CC(/C=C/C(C)=C/[C@@H]1Cc2nc(cs2)CCCCC(=O)O[C@@H](C)C/C(C)=C/C=C\C(=O)O1)=C\CN(C)C [Compound 2, C5-des-methyl, C3-des-amino pateamine A]",fold reduced anti-proliferative activity under 5% FBS,[1],roughly 2 fold
same,anticancer activity in xenograft mouse models,[2],potent anticancer activity in several xenograft mouse models with especially significant regressions in melanoma models
same,fold lower activity than PatA in cell proliferation assays,[3]; DMDAPatA versus PatA,roughly 10 fold
same,"anti-proliferative IC50 values, in words",[3],single-digit nanomolar
same,IC50 (nM) IL-2 reporter gene assay,[4],sub-nanomolar
same,IC50,[5],3 to 19 µM
same,"anti-proliferative IC50 values in cancer cell lines, in words",[6],approximately single-digit nanomolar
same,IC50,[7],> 50 nM
same,fold loss in activity in MEFs compared with cancer cell lines,[7],roughly 5 fold
C/C(Br)=C\[C@@H]1Cc2nc(cs2)CCCCC(=O)O[C@@H](C)C/C(C)=C/C=C\C(=O)O1 [Compound 5],fold loss of activity in SK-MEL2 cells,[8],≥ 700 fold
same,fold loss of activity in Jurkat T cells,[9],≥ 700 fold
C/C(Br)=C\[C@@H]1Cc2nc(cs2)CCCCC(=O)O[C@@H](C)C/C(C)=C/C=C/C(=O)O1 [Compound 6],"cell proliferation inhibition activity, in words",[10],inactive
CC(/C=C/C(C)=C/[C@@H]1Cc2nc(cs2)CCCCC(=O)O[C@@H](C)C/C(C)=C/C=C\C(=O)O1)=C\CN1CCOCC1 [Compound 9b],fold increase of activity under 5% FBS,[1],roughly 2 fold
same,fold loss of activity in SK-MEL2 cells,[8],approximately 25 fold
same,fold loss of activity in Jurkat T cells,[9],at least 700 fold
same,IC50,[7],> 2000 nM
same,fold loss in activity in MEFs compared with cancer cell lines,[7],roughly 5 fold
same,fold loss of activity in HeLa cells,[11],greater than 400 fold
same,fold loss of activity in in vitro translation assay,[12],roughly 3 fold
CC(/C=C/C(C)=C/[C@@H]1Cc2nc(cs2)CCCCC(=O)O[C@@H](C)C/C(C)=C/C=C\C(=O)O1)=C\CN1CCCC1 [Compound 9c],IC50,[7],> 100 nM
same,fold loss of activity in all cell lines,"[10]; versus DMDAPatA (2), HeLa, SK-MEL2, Jurkat T",~2 fold
same,fold loss of activity in in vitro translation assay,[12],2 fold
CC(/C=C/C=C/CO)=C\[C@@H]1Cc2nc(cs2)CCCCC(=O)O[C@@H](C)C/C(C)=C/C=C\C(=O)O1 [Compound 9e],IC50 (nM) cap-dependent translation inhibition,"[12]; rabbit reticulocyte lysate, 30 °C, 1.5 h, ± 1 standard deviation, N.E. = no effect up to concentration (nM) in parentheses",a degree of activity at high concentration
CC(/C=C/C(C)=C/[C@@H]1Cc2nc(cs2)CCCCC(=O)O[C@@H](C)C/C(C)=C/C#CC(=O)O1)=C\CN(C)C [Compound 10a],"cell proliferation inhibition activity, in words",[10],no effect was observed
COCCC/C=C/C(C)=C/[C@@H]1Cc2nc(cs2)CCCCC(=O)O[C@@H](C)C/C(C)=C/C#CC(=O)O1 [Compound 10f],"cell proliferation inhibition activity, in words",[10],did not demonstrate any significant cell proliferation inhibition activity
CC(/C=C/CCCO)=C\[C@@H]1Cc2nc(cs2)CCCCC(=O)O[C@@H](C)C/C(C)=C/C#CC(=O)O1 [Compound 10g],"cell proliferation inhibition activity, in words",[10],did not demonstrate any significant cell proliferation inhibition activity
"CC(/C=C/C(C)=C/[C@@H]1Cc2nc(cs2)[C@@H](C)C[C@@H](N)CC(=O)O[C@@H](C)C/C(C)=C/C=C\C(=O)O1)=C\CN(C)C [PatA (1), pateamine A, reference compound]","anti-proliferative IC50 values, in words",[3],sub-nanomolar
same,"anti-proliferative IC50 values in cancer cell lines, in words",[6],sub-nanomolar range
